Scp1 inh: Scp-1 (human) phosphatase inhibition; Recombinant Scp1, phosphopeptide, malachite green phosphate absorbance; inhibition, % at 20 µM; 0.88% of 340,000 active; AID 493091;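 active means inhibition above about 50% at 20 µM, limit read from the data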;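 further: plate controls were DMSO wells with enzyme for no effect and wells lacking enzyme for full effect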
Target sequence (Q9GZU7 76-261 limits assumed): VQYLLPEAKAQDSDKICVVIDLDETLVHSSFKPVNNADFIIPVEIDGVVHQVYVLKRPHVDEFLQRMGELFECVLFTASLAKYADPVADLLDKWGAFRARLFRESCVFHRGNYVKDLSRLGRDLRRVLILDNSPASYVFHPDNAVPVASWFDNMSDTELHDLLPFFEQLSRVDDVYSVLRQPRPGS
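Test system – truncated SCP-1 phosphatase (76-261aa) · Reagent – Phosphorylated 17-residue peptide substrate · Incubation – 45 min room-temperature reaction, 5 min colour, 30 min stabiliser · Detection – colorimetric phosphate reagent with accelerator and stabiliser, absorbance at 630 nm · Measure – % inhibition at 20 µM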
STEP inh: STEP (human) phosphatase inhibition; P54829; recombinant STEP, OMFP fluorogenic substrate, fluorescence; inhibition, % at 20 µM; 0.25% of 360,000 active;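 active means inhibition at 20 µM, scaled per plate between control wells, above about 37%, limit read from the data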;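 further: 0% = DMSO with enzyme and substrate and 100% = substrate only without enzyme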
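medium = Bis-Tris buffer pH 6.0, 2.5 mM DTT, 0.005% Tween 20 | test system = STEP (striatal-enriched tyrosine phosphatase) enzyme, cell-free | measure = normalized % inhibition | compound dosing = 20 µM, 1% DMSO | also added = 25 µM OMFP | schedule = reaction 20 min, ambient temperature | measured by = fluorescence read at 480 nm ex / 540 nm em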
SUMO1-SIM PPI: alters human SUMO1 binding to SIM partners; SUMO1 binding to a labelled peptide, TR-FRET, 1 h; inhibition, % at 20 µM; 0.33% of 360,000 active; AID 602429; in the data active means inhibition above about 37%
Target sequence (P63165 whole entry, looked up): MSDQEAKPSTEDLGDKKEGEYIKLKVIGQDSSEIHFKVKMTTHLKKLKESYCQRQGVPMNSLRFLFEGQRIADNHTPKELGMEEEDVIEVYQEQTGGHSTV
NadD block: NadD (S. aureus) enzyme inhibition. inhibition, % at 20 µM. purified NadD enzyme, colorimetric absorbance read-out. 0.78% of 360,000 active; in the data active means inhibition above about 26%
LMPTP inh: blocks human LMPTP phosphatase; recombinant LMPTP-A, OMFP fluorogenic substrate, fluorescence intensity; inhibition, % at 20 µM; 0.22% of 360,000 active; AID 651560;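 active means compounds that cut the enzyme signal by at least half of the control window in the single-dose screen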;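 further: plate controls were DMSO wells with enzyme plus substrate for no effect and substrate without enzyme for full effect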
Target sequence (P24666 whole entry, looked up): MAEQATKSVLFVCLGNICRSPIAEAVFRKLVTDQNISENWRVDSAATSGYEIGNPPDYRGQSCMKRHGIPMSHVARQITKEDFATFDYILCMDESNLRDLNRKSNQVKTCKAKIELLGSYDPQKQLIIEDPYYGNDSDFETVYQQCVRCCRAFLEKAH
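Test system: LMPTP-A phosphatase enzyme; input: 0.625 nM LMPTP-A final; reagent: OMFP substrate, 400 µM final; compound dosing: 20 µM single dose, 3% DMSO; incubation: 50 min dark incubation at room temperature; measured by: endpoint fluorescence intensity from OMFP dephosphorylation; measure: % inhibition relative to no-enzyme and uninhibited control wells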
DNMT1 inh: inhibitors of human DNMT1 | P26358 | DNMT1 molecular beacon, Hinp1I cleavage, fluorescence | inhibition (reported as % activation of signal), % at 10 µM | 0.83% of 360,000 active; in the data active means inhibition above about 50%
STEP conf: STEP (human) phosphatase inhibition, single concentration confirmation | 32% of 520 active | inhibition, % at 20 µM | recombinant STEP, OMFP fluorogenic substrate, fluorescence | shares compounds with STEP inh; call rule not given here;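 further: 0% = enzyme with substrate plus DMSO and 100% = substrate without enzyme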
Active calls of the source: *; / = no result shown. Most compounds without a hit are left out; they make up all but 2.3% or so of the library.

SMILES	Scp1 inh	STEP inh	SUMO1-SIM PPI	NadD block	LMPTP inh	DNMT1 inh	STEP conf
C=C(C)COc1ccc2c(CC)cc(=O)oc2c1	-1	118*	0	0	0	1	1
CC(C)Oc1ccc(OCCCN2CCCCCC2)cc1	-6	53*	-5	-2	-1	-1	-16
CC(=O)Nc1ccc(/C=N/NC(=S)NC(C)C)cc1	-7	0	-16	1	1	0	/
O=C(NCc1ccc(Cl)c(Cl)c1)c1cc(C2CCCCN2C(=O)OCCF)on1 (configuration not stated)	/	0	5	-6	0	1	/
O=C(CSc1nnc(NC(=O)c2ccccc2)s1)NC1CCCC1	3	-1	-1	5	0	0	/
N#CC(Sc1ccccn1)c1ccc(Cl)cc1 (configuration not stated)	3	-2	-7	-1	1	-2	/
Nc1ccc2c(O)cc(S(=O)(=O)O)cc2c1	67*	38*	37	4	26	93*	68*
Fc1ccc(-n2nnc(-c3nccs3)n2)cc1	-2	-2	3	-1	-2	16	/
N#C/C(=C/c1ccc(OCc2ccc(C(=O)O)cc2)c(Br)c1)c1cccc(F)c1	50*	94*	20	10	86*	93*	16
COc1cccc(NC(=S)N(Cc2ccc(Cl)cc2)Cc2ccc(C(=O)O)cc2)c1	-1	2	1	-1	-1	-4	/
COc1cccc(C2CC3(CC(C)(C)NC(=S)N3)Oc3cc(O)ccc32)c1 (configuration not stated)	-1	112*	2	7	1	9	-5
O=C1C(=O)N(CCCO)C(c2ccc(Br)cc2)/C1=C(\O)c1ccc(Br)cc1 (configuration not stated)	-6	41*	-8	3	1	1	38*
CC(C)(C)S(=O)N1Cc2cc(C(=O)NCc3ccc4c(c3)OCO4)nc(-c3cccc(-c4ccccc4)c3)c2[C@@H]1CCO (some centres not stated)	/	1	7	0	5	-27	/
COc1ccc(Br)cc1/C=C/C(=O)NC(=S)Nc1ccc(Cl)c(C(=O)O)c1	8	62*	18	17	2	1	8
CCOC(=O)C1=CNS(=O)(=O)NC1c1ccc(C(F)(F)F)cc1 (configuration not stated)	-4	-3	3	-2	0	2	/
Clc1cccc(Cc2c(-c3ccco3)nc3ccc(Cl)cn23)c1	/	5	6	28	1	45	/
COc1ccc([N+](=O)[O-])cc1N(CC(=O)N1CCCC1)S(C)(=O)=O	7	2	-13	1	0	3	/
CC(CN1CCCCC1)NC(=O)c1scnc1-c1ccccc1 (configuration not stated)	/	-2	4	0	-3	2	/
Cn1cc(CC(=O)Nc2cccc(C#N)c2)c2ccccc21	-16	46*	1	-5	1	-2	30*
Cc1cc(C)cc(NC(=S)NC2CC3CCCC(C2)N3C2CCCC2)c1 (configuration not stated)	-6	40*	20	-2	2	4	14
CN1CCC=C(C(=O)N2c3ccccc3Sc3ccc(Cl)cc32)C1	-13	2	1	-2	0	1	/
N#CCc1ccc(NC(=O)c2cc(S(=O)(=O)N3CCOCC3)ccc2Cl)cc1	-13	0	0	-7	2	-1	/
COc1ccc(OC)c(C(c2c(C)[nH][nH]c2=O)c2c(C)[nH][nH]c2=O)c1	1	-3	-1	-3	0	-11	/
O=C(Nc1ccccc1N1CCCC1)c1cccc(-c2cc3ccccc3oc2=O)c1	-2	8	-2	22	3	3	/
O=C(Nc1nc2ccccc2[nH]1)NC1CCCCC1	-10	0	1	-1	-1	2	/
SMILES	Scp1 inh	STEP inh	SUMO1-SIM PPI	NadD block	LMPTP inh	DNMT1 inh	STEP conf
Cc1csc2ncc(C(=O)NCc3ccccn3)c(=O)n12	-6	98*	1	0	0	4	10
COc1cccc(-c2nn(-c3ccccc3)cc2/C=C(/NC(=O)c2ccccc2)C(=O)O)c1	-12	-1	0	2	0	0	/
CN1CCN(C(=O)/C=C/c2ccc3c(c2)OCO3)CC1	-2	57*	-4	2	-1	4	-2
S=c1nc[nH]c2c1ncn2-c1ccc(Cl)cc1	5	86*	5	3	1	7	38*
Nc1c(C(=O)N/N=C/c2ccc([N+](=O)[O-])cc2)cnn1-c1ccccc1	17	52*	17	-2	19	5	24
Oc1ccc(C(=S)N2CCN(Cc3ccccc3)CC2)cc1	3	62*	6	-4	1	0	4
COC(=O)c1sccc1NC(=O)c1ccc(C#N)cc1	117*	98*	13	-3	2	19	12
Cc1ccc(NC(=S)N(CCCN2CCOCC2)Cc2cccs2)c(C)c1	-1	55*	-3	-6	-2	2	20
S=C(c1ccc(Br)cc1)N1CCN(Cc2ccccc2)CC1	-11	90*	5	-4	2	5	38*
COc1ccc(NC(=O)c2cc(=O)c3ccccc3o2)cc1Cl	36	42*	8	5	1	18	28*
COc1ccc(C(=O)c2sc(Nc3ccccc3)c(C(=O)Nc3ccc(OC)c(OC)c3)c2N)cc1	-10	3	-19	12	2	-26	/
Cc1ccc(C(=S)N2CCN(Cc3ccccc3)CC2)s1	-8	78*	1	-3	2	-2	42*
CCc1ccc(NC(=O)Cc2cn(C)c3ccccc23)cc1	-6	44*	-1	-2	5	0	48*
CN(C)c1ccc(C(=S)N2CCN(Cc3ccccc3)CC2)cc1	-7	85*	-1	-6	1	-1	39*
CCCc1ccc(C(=O)NNc2cc(Cl)ccc2Cl)cc1	-11	-2	0	2	4	4	/
Cn1nc(C(F)(F)F)c(-c2ccc(Br)cc2)c1NC(=O)c1nccnc1C(=O)O	-11	-2	7	-9	-4	1	/
COc1cc(NS(=O)(=O)c2ccc(Nc3nc(-c4ccccn4)cs3)cc2)nc(OC)n1	-4	-3	20	10	2	0	/
Cc1csc(NC(=O)CCCC(=O)O)c1-c1nc2ccccc2s1	33	93*	12	14	1	1	-7
Cc1cccc(N2CCN(S(=O)(=O)c3ccc4c(c3)CCN4C(=O)CCC(=O)O)CC2)c1C	33	41*	5	14	0	-3	-2
O=C(COC(=O)CNC(=O)c1cccc(OC(F)F)c1)NCc1ccc2c(c1)OCO2	-6	-3	-3	-3	-1	-1	/

Assay outcomes: PubChem, Sanford-Burnham Center for Chemical Genomics
